# Measured values of several laboratories.
# Lines come from different studies, so protocols differ.
# Target: Vascular endothelial growth factor receptor 3 (FLT4, Homo sapiens, UniProt P35916)
SMILES,effect on,action,method,tested at,measurement,value
Nc1ncc(-c2nc(N3CCOCC3)nc(N3CCOCC3)n2)c(C(F)F)n1,cell-free assay,,competition with immobilised ligand,10 µM,remaining binding,77%
CC(C)(C)c1cc(C=C(C#N)C#N)cc(Br)c1O,enzyme activity,inhibitor,,0.5 µM,remaining activity,102%
COc1ncccc1-c1cnn2ccc(N3CCN(C(=O)OC(C)C)CC3)nc12,binding,,competition with immobilised ligand,1 µM,remaining binding,99%
Cn1cc(-c2cc(F)cc(N3CCn4c(cc5c4CCCC5)C3=O)c2CO)cc(Nc2ccc(N3CCN(C4COC4)CC3)cn2)c1=O,enzyme activity,inhibitor,,0.1 µM,inhibition,12%
Cn1cncc1[C@@](O)(COc1ccc(C#N)cc1-c1ccc(OC(F)(F)F)cc1)c1ccc(C#N)cc1,cell-free assay,,competition with immobilised ligand,1 µM,remaining binding,90%
COCc1c(-c2cc3cc(C)cc(OC)c3s2)c2c(N)ncnn2c1CN1CCNC(=O)C1,cell-free assay,,competition with immobilised ligand,1 µM,inhibition,93.8%
N#CC1(c2ccccn2)CCN(Cc2cc(C(=O)O)c(=O)n3ccccc23)CC1,cell-free assay,,competition with immobilised ligand,1 µM,remaining binding,100%
COc1cc(Nc2ncc(F)c(Nc3ccc4c(n3)NC(=O)C(C)(C)O4)n2)cc(OC)c1OC,binding,,,10 µM,inhibition,100%
Cn1cc(-c2cccc(N3CCc4c(sc5c4CC(C)(C)C5)C3=O)c2CO)cc(Nc2ccncn2)c1=O,enzyme activity,inhibitor,,1 µM,inhibition,13%
O=c1[nH]c2ccccc2n1C1CCN(Cc2ccc(-c3[nH]c4cc5ncnc5cc4nc3-c3ccccc3)cc2)CC1,cell-free assay,,,0.5 µM,remaining signal,98.7%
Cc1nn(C)cc1-c1nc2c(N3CCN(Cc4ccc(Cl)cc4)CC3)c(Cl)cnc2[nH]1,binding,,competition with immobilised ligand,1 µM,remaining binding,0%
